Reference: ChEMBL document CHEMBL1140578, “Solid-phase synthesis and biological evaluation of a uridinyl branched peptide urea library” (2007)
Converted amounts (≈) assume the structure as drawn. The source made the active and inactive calls. The rule behind the calls is not given here.

Columns and labels:
[1] = system: Mycobacterium tuberculosis; experiment: Antituberculosis activity against Mycobacterium tuberculosis H37Rv by micro-broth dilution method; format: functional
Method in brief: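 M. tuberculosis H37Rv grown in Middlebrook 7H9 ADC medium and tested by microbroth dilution per CLSI guidelines, with 2×10^4 bacteria per well. Compounds were dissolved and diluted in DMSO (4 μl into 196 μl). The primary screen used 20, 10 and 5 μg/ml based on recovered yield. Resynthesized compounds were run as 1:1 serial dilutions from 200 to 1.56 μg/ml to give MIC90. Controls were no drug and isoniazid.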

Bacillus anthracis = experiment: Antimicrobial activity against Bacillus anthracis Sterne; format: functional, organism-based
Bacillus subtilis = experiment: Antimicrobial activity against Bacillus subtilis; format: functional, organism-based
Escherichia coli = experiment: Antimicrobial activity against Escherichia coli K12; format: functional, organism-based
Enterococcus faecalis = experiment: Antimicrobial activity against Enterococcus faecalis; format: functional, organism-based
Staphylococcus aureus = experiment: Antimicrobial activity against methicillin-susceptible Staphylococcus aureus; format: functional, organism-based

Row | SMILES | MIC90 [1] | Activity (Bacillus anthracis) | Activity (Bacillus subtilis) | Activity (Escherichia coli) | Activity (Enterococcus faecalis) | Activity (Staphylococcus aureus)
1 | CC(=O)c1cccc(NC(=O)N[C@@H](Cc2c[nH]c3ccccc23)C(=O)N[C@@H](CNC(=O)[C@@H](N)CC(N)=O)C(=O)NC[C@H]2O[C@@H](n3ccc(=O)[nH]c3=O)[C@H](O)[C@@H]2O)c1 | > 200 µg/mL | inactive | inactive | inactive | inactive | inactive
2 | COc1ccc(NC(=O)N[C@@H](Cc2c[nH]c3ccccc23)C(=O)N[C@@H](CNC(=O)[C@@H](N)Cc2c[nH]c3ccccc23)C(=O)NC[C@H]2O[C@@H](n3ccc(=O)[nH]c3=O)[C@H](O)[C@@H]2O)cc1 | 12.5 µg/mL (≈ 14.7 µM) | inactive | inactive | inactive | inactive | inactive
3 | CCCCCCNC(=O)N[C@@H](Cc1c[nH]c2ccccc12)C(=O)N[C@@H](CNC(=O)[C@@H](N)Cc1c[nH]c2ccccc12)C(=O)NC[C@H]1O[C@@H](n2ccc(=O)[nH]c2=O)[C@H](O)[C@@H]1O | 25 µg/mL (≈ 30.2 µM) | inactive | inactive | inactive | inactive | inactive
4 | CC(=O)c1cccc(NC(=O)N[C@@H](Cc2c[nH]c3ccccc23)C(=O)N[C@@H](CNC(=O)[C@@H](N)Cc2c[nH]c3ccccc23)C(=O)NC[C@H]2O[C@@H](n3ccc(=O)[nH]c3=O)[C@H](O)[C@@H]2O)c1 | 50 µg/mL (≈ 57.9 µM) | inactive | inactive | inactive | inactive | inactive
5 | CCCNC(=O)N[C@@H](Cc1c[nH]c2ccccc12)C(=O)N[C@@H](CNC(=O)[C@@H](N)Cc1c[nH]c2ccccc12)C(=O)NC[C@H]1O[C@@H](n2ccc(=O)[nH]c2=O)[C@H](O)[C@@H]1O | 100 µg/mL (≈ 127 µM) | inactive | inactive | inactive | inactive | inactive
6 | CSCC[C@H](NC(=O)NCCc1ccccc1)C(=O)N[C@@H](CNC(=O)[C@@H](N)Cc1ccc([N+](=O)[O-])cc1)C(=O)NC[C@H]1O[C@@H](n2ccc(=O)[nH]c2=O)[C@H](O)[C@@H]1O | 100 µg/mL (≈ 125 µM) | inactive | inactive | inactive | inactive | inactive
7 | COc1ccc(NC(=O)N[C@@H](Cc2ccc(O)cc2)C(=O)N[C@@H](CNC(=O)[C@@H](N)Cc2ccc([N+](=O)[O-])cc2)C(=O)NC[C@H]2O[C@@H](n3ccc(=O)[nH]c3=O)[C@H](O)[C@@H]2O)cc1 | 12.5 µg/mL (≈ 15 µM) | inactive | inactive | inactive | inactive | inactive
8 | N[C@@H](Cc1c[nH]c2ccccc12)C(=O)NC[C@H](NC(=O)[C@H](Cc1c[nH]c2ccccc12)NC(=O)NCCc1ccccc1)C(=O)NC[C@H]1O[C@@H](n2ccc(=O)[nH]c2=O)[C@H](O)[C@@H]1O | 50 µg/mL (≈ 58.9 µM) | inactive | inactive | inactive | inactive | inactive
9 | CCCCCCNC(=O)N[C@@H](Cc1ccc(O)cc1)C(=O)N[C@@H](CNC(=O)[C@@H](N)Cc1c[nH]c2ccccc12)C(=O)NC[C@H]1O[C@@H](n2ccc(=O)[nH]c2=O)[C@H](O)[C@@H]1O | 12.5 µg/mL (≈ 15.5 µM) | inactive | inactive | inactive | inactive | inactive
